Calls of active or inactive are those of the source.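 Rule for the calls, unless noted: active = inhibition above 20% together with a positive visual image hit; inconclusive = visual image hit but inhibition not above 20%; inactive = no visual image hit.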
Columns and labels:
[1] = inhibitors of TNFa-induced NFkB p65 translocation, primary screen, imaging, HUVEC, MLSMR starter and 10KST1 sets (AID 438); settings: HUVEC TNFa-induced p65 nuclear translocation; cell count: measured here: nuclei count (cytotoxicity indicator), at 2.08 µM; inhibition: at 2 µM, stronger effect = higher value, 0% TNFa-plus-vehicle, 100% no-TNFa wells;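 note: compound added about 3h40 before a 20 min TNFalpha stimulation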;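 for inhibition: signal is the nuclear over cytoplasmic p65 intensity ratio per well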
[2] = inhibitors of E-selectin induction by TNFa, primary screen, imaging, HUVEC, immunofluorescence, MLSMR starter and 10KST1 sets (AID 487;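 active = visually confirmed hit in the image check and inhibition above 20%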;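 for inhibition: signal is fraction of cell area covered by stained E-selectin grains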;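 for nuclei count: 100% = median nuclei count of all wells on the same plate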); settings: HUVEC TNFalpha-induced E-selectin immunofluorescence imaging, at 2 µM; inhibition: stronger effect = higher value; nuclei count: measured here: cell number, toxicity
[3] = DUSP6 inhibitors restoring Erk phosphorylation by chemical complementation, primary imaging in DUSP6-transfected HeLa (AID 609;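 active = compounds giving at least 50% inhibition in the cell-based MKP-3 phosphatase rescue imaging test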;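 for inhibition: phospho-Erk level distribution per well compared with pooled transfected vehicle control wells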); settings: HeLa MKP-3 transfected, phospho-Erk imaging KS statistic, at 10 µM, cells stimulated with TPA for 15 min
[4] = target: Dual specificity protein phosphatase 6 (Homo sapiens) (UniProt Q16828); experiment: as above; settings: HeLa MKP-3 transfected, phospho-Erk imaging KS statistic; at 10 µM; stronger effect = higher value; cells stimulated with TPA for 15 min
Dual specificity protein phosphatase 6 (Homo sapiens), sequence (Q16828 whole entry, looked up): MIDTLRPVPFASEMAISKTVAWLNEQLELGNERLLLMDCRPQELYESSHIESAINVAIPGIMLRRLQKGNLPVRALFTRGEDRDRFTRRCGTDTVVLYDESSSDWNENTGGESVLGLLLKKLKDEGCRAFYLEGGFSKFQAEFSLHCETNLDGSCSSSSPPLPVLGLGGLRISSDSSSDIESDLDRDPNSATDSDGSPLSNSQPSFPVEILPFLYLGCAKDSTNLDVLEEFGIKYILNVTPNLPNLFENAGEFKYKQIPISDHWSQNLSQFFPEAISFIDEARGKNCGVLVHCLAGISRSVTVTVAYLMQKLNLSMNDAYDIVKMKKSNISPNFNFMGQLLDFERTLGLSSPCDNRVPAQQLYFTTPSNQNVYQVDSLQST

[5] = target: Voltage-gated potassium channel subunit beta-2 (Rattus norvegicus) (UniProt P62483); experiment: KvBeta enzyme negative modulators, primary screen, biochemical, NADPH fluorescence (AID 622;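 active = fluorescence slope higher than the sample average by over 3 SD, cut at about -0.22 in these data, passing the limit was not always enough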;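 note: slope of raw intensity against log time taken from 70 to 1610 s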); settings: recombinant KvBeta, 4-cyanobenzaldehyde reduction, at 10 µM, stronger effect = higher value
Voltage-gated potassium channel subunit beta-2 (Rattus norvegicus), sequence (P62483 whole entry, looked up): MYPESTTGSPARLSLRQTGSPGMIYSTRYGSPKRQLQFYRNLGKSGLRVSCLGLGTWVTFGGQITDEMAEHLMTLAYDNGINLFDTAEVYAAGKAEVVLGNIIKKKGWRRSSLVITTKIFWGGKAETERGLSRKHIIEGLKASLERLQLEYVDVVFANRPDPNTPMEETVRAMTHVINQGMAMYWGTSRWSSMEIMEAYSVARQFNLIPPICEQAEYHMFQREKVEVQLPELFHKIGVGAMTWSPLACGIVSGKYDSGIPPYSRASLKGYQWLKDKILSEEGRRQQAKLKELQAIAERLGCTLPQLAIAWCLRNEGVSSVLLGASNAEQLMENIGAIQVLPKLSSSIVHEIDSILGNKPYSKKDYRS

[6] = target: Voltage-gated potassium channel subunit beta-2 (Rattus norvegicus) (UniProt P62483); experiment: KvBeta positive modulators, primary screen, biochemical, NADPH fluorescence (AID 623;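 active = NADPH fluorescence slope more negative than the mean of all samples by about 3 SD, 99.7% confidence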;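 note: fluorescence intensity change per second fitted from 20 to 320 s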); settings: Recombinant KvBeta, NADPH fluorescence decrease slope, 10 min; at 10 µM; stronger effect = lower value
[7] = target: Muscarinic acetylcholine receptor M4 (Homo sapiens) (UniProt P08173); experiment: compounds altering M4/GIRK thallium flux, either direction, primary screen, M4 allosteric agonist project, cell-based, HEK293 M4/GIRK, BTC-AM (AID 625;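 active = fluorescence slope after compound addition differing from the mean of all tested samples at 99.7% confidence, mostly higher but some lower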;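 note: thallium influx through GIRK channels coupled to M4 in HEK293 cells with BTC-AM dye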); settings: at 10 µM, actives lie on both sides
Muscarinic acetylcholine receptor M4 (Homo sapiens), sequence (P08173 whole entry, looked up): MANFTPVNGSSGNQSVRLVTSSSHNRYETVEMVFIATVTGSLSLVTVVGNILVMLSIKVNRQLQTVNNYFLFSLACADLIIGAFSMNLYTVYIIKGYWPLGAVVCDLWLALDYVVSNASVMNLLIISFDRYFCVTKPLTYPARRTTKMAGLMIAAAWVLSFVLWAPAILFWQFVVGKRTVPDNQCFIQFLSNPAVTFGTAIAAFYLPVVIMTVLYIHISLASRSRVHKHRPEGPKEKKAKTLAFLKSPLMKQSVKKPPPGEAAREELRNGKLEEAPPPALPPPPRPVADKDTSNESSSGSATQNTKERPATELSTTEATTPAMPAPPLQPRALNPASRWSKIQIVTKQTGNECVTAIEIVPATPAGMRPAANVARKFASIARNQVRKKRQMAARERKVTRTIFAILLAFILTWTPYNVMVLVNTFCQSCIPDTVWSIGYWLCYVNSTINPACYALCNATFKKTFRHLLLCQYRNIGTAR
Outline: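 assay system = HEK293 cells with M4 receptor and GIRK channels | medium = pH 7.3 thallium assay buffer | doses = 10 µM final, single point | timing = cells overnight at 37 °C, BTC-AM loading 1 h, reads 2 min total | signal = BTC-AM fluorescence, 1 Hz kinetic reads | read-out = post-addition slope, 15–24 s, of baseline-normalized fluorescence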

[8] = inhibitors of larval lipid processing in zebrafish, primary screen, whole organism, PED6 fluorescence, gall bladder and intestine (AID 686;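 active = a full or partial loss of lipid-probe fluorescence in the fish gall bladder, intestine or both, judged by eye; inactive = no fluorescence loss, or compound toxic to the fish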;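 note: larvae 5 to 7 days old with five fish per well; signal comes from phospholipase A2 cleavage of quenched PED6 carried via bile; overnight exposure to compound and PED6 before scoring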); settings: Zebrafish larvae PED6 lipid processing, fluorescence scoring; screened at 20 µM (by protocol)
Outline: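 Also added: quenched phospholipase substrate PED6, 100 nM final, ingested by larvae; System: zebrafish larvae, 5-7 d; Quantity: 5 larvae per well; Compound: 20 µM single dose; Schedule: overnight compound and PED6 incubation; Read-out: visual per-well fluorescence inhibition score; Measured by: By-eye fluorescence microscopy; Medium: E3.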

[9] = inhibitors of Chlamydomonas gravitaxis, primary screen, whole organism, Chlamydomonas reinhardtii, WT vs cilia-less mutant, absorbance, 96-well (AID 463189;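 active = inhibition at or above 50% relative to wild type and mutant plate controls; inactive = inhibition below 50%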;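 note: 0% = wild type cc124 cells in DMSO and 100% = ciliumless bld1 mutant cells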); settings: OD600 absorbance, 2 days, at 10 µM, stronger effect = higher value
[10] = measured here: cell density z-score
[11] = measured here: nuclear c-Myc green intensity z-score
[12] = measured here: nuclear pErk red intensity z-score, stronger effect = higher value

Structure (SMILES) | cell count [1] | inhibition [1] | inhibition [2] | nuclei count [2] | z-score [3, 10] | z-score [3, 11] | z-score [3, 12] | inhibition [4] | fluorescence slope [5] | NADPH fluorescence slope [6] | fluorescence slope [7] | outcome [8] | inhibition [9]
O=C(O)C1CC(=O)N(Cc2cccs2)C1 (stereo not given) | 557 | -4.7% (inactive) | -73.2% (inactive) | 165% | 0.677 | 0.857 | -1.54 | 17.8% (inactive) | -0.404 (inactive) | -3e-05 (inactive) | 0.00636 (inactive) | inactive | -9.05% (inactive)
COC(=O)c1[nH]c2cc(OC)ccc2c1NC(=O)CN1CCN(c2cccc(C)c2)C(C)C1 (stereo not given) | 670 | 1% (inactive) | -108% (inactive) | 166% | -0.376 | -0.924 | -0.753 | -1.12% (inactive) | -0.429 (inactive) | -3.4e-05 (inactive) | 0.0042 (inactive) | inactive | 4.21% (inactive)
O=C(O)CSCC(=O)Nc1ccc(S(=O)(=O)N2CCCCC2)cc1 | 500 | -7.8% (inactive) | -62% (inactive) | 162% | 0.13 | -1.22 | 0.192 | -3.95% (inactive) | -0.424 (inactive) | -3.2e-05 (inactive) | 0.00479 (inactive) | inactive | -4.71% (inactive)
COc1ccc(C2Nc3ccccc3C(=O)N2Cc2ccco2)cc1CN1C(=O)c2ccccc2C1=O (stereo not given) | 691 | -6.9% (inactive) | 20.3% (inactive) | 132% | 0.751 | -1.72 | 0.41 | 9.07% (inactive) | -0.461 (inactive) | -4.4e-05 (inactive) | 0.00497 (inactive) | inactive | 8.71% (inactive)
Cc1c(C2CC(=O)N(c3ccccc3)C2=O)[nH]n(-c2ccccc2)c1=O (stereo not given) | 618 | 4.4% (inactive) | -97.6% (inactive) | 143% | -1.05 | 0.971 | 0.084 | -7.86% (inactive) | -0.488 (inactive) | -5.3e-05 (inactive) | 0.00493 (inactive) | inactive | 6.43% (inactive)
Cc1ccc(N2C(=O)CC(Cn3nc(C)cc3C)C2=O)cc1 (stereo not given) | 471 | -3.4% (inactive) | 5.8% (inactive) | 98.6% | 0.966 | -0.538 | -0.159 | 11.9% (inactive) | -0.387 (inactive) | -2e-06 (inactive) | 0.00565 (inactive) | inactive | 25.4% (inactive)
CCOC(=O)N1CCN(c2ncnc3c2cnn3-c2ccc(OC)cc2)CC1 | 638 | -4.6% (inactive) | -140% (inactive) | 149% | 0.712 | -0.105 | 0.21 | 13.4% (inactive) | -0.379 (inactive) | -4.6e-05 (inactive) | 0.00565 (inactive) | inactive | 0.263% (inactive)
Brc1ccc(-c2cnnc(N3CCCC3)n2)cc1 | 399 | -2.1% (inactive) | -57.7% (inactive) | 130% | -1.38 | 0.891 | -0.195 | -0.608% (inactive) | -0.415 (inactive) | -1.2e-05 (inactive) | 0.005 (inactive) | inactive | 42.9% (inactive)
N#C/C(C(=O)NCc1ccco1)=C1/SC(Cc2ccc(Cl)cc2)C(=O)N1c1ccccc1 (stereo not given) | 633 | -0.2% (inactive) | -35.3% (inactive) | 104% | 0.196 | -0.248 | -0.52 | -9.53% (inactive) | -0.428 (inactive) | -5.4e-05 (inactive) | 0.00683 (inactive) | inactive | 2.21% (inactive)
N#Cc1c(NCCCO)nc(-c2ccccc2)c2c1CCCC2 | 598 | -4.5% (inactive) | -60.9% (inactive) | 154% | -0.266 | 0.00477 | 1.17 | -0.233% (inactive) | -0.435 (inactive) | -0.000107 (inactive) | 0.00541 (inactive) | inactive | 0.512% (inactive)
COc1ccc(C(O)C(CN2CCOCC2)c2ccccc2)cc1 (stereo not given) | 393 | -2.8% (inactive) | -22.6% (inactive) | 144% | -0.497 | -1.2 | 2.05 | -2.59% (inactive) | -0.44 (inactive) | -0.00013 (inactive) | 0.00559 (inactive) | inactive | -3.86% (inactive)
COC(=O)/C(C#N)=C1/SC=C(C)N1c1ccccc1 | 611 | 4.9% (inactive) | -42.5% (inactive) | 115% | -0.0327 | -1.23 | -0.208 | -13.3% (inactive) | -0.46 (inactive) | -5.6e-05 (inactive) | 0.00543 (inactive) | inactive | -8.28% (inactive)
CCOC(=O)CNC(=O)CNC(=O)c1ccc(OC)cc1 | 394 | -0.5% (inactive) | 6.4% (inactive) | 82.7% | 0.162 | 0.31 | 1.25 | 17.4% (inactive) | -0.447 (inactive) | -5.5e-05 (inactive) | 0.0051 (inactive) | inactive | 23.5% (inactive)
COc1cccc(CNc2ncc(Br)cc2Br)c1O | 474 | -5.4% (inactive) | -263% (inactive) | 170% | -1.34 | 0.935 | 2.04 | -5.62% (inactive) | -0.439 (inactive) | -4.8e-05 (inactive) | 0.0052 (inactive) | inactive | 5.51% (inactive)
CCOc1ccc(C2C=C(c3ccccc3)Nc3ncnn32)cc1 (stereo not given) | 531 | -1.1% (inactive) | 58.8% (inactive) | 151% | -0.603 | 0.992 | -0.889 | 11.9% (inactive) | -0.0438 (inactive) | -6.4e-06 (inactive) | 0.00687 (inactive) | inactive | 22.6% (inactive)
N#Cc1c(N2CCCCC2)nc(N2CCCCC2)c2c1CCN(Cc1ccccc1)C2 | 606 | -3.7% (inactive) | -146% (inactive) | 154% | 0.785 | -0.814 | 0.622 | -4.59% (inactive) | -0.431 (inactive) | -9.2e-05 (inactive) | 0.0046 (inactive) | inactive | 4.47% (inactive)
C(=N\n1cnnc1)/c1ccccn1 | 607 | 3.2% (inactive) | -109% (inactive) | 127% | 0.675 | 3.12 | -0.143 | 9.42% (inactive) | -0.442 (inactive) | -0.000114 (inactive) | 0.00562 (inactive) | inactive | 16.5% (inactive)
CCOC(=O)NC(Nc1sc2c(c1C(=O)OC)CCN(C)C2)(C(F)(F)F)C(F)(F)F | 614 | 3.1% (inactive) | -20.8% (inactive) | 89.6% | 0.751 | -0.407 | -0.601 | 16.5% (inactive) | -0.501 (inactive) | -3.3e-05 (inactive) | 0.00619 (inactive) | inactive | 36.6% (inactive)
CCN(CC)CCN1C(=O)c2ccccc2NC1c1cc(OC)c(OC)c(OC)c1 (stereo not given) | 672 | -13.1% (inactive) | 57.5% (inactive) | 132% | 0.00511 | -1.27 | 1.11 | 3.49% (inactive) | -0.0732 (inactive) | -1.4e-05 (inactive) | 0.00441 (inactive) | inactive | 16.2% (inactive)
CN(C)c1ccc(C=Nc2cnn(C)c2C(N)=O)cc1 | 657 | 5.6% (inactive) | 2% (inactive) | 112% | -0.322 | 0.511 | 0.593 | 9.91% (inactive) | -0.548 (inactive) | -8.2e-05 (inactive) | 0.00504 (inactive) | inactive | 13.4% (inactive)
COc1nnnc2c1sc1nc(N3CCOCC3)c3c(c12)CC(C)(C)OC3 | 590 | -3.9% (inactive) | -92.2% (inactive) | 154% | 0.493 | 0.116 | -0.785 | -13.3% (inactive) | -0.482 (inactive) | -0.000107 (inactive) | 0.00514 (inactive) | inactive | -3.82% (inactive)
Cc1ccc(-n2ncc3c(NCCCOC(C)C)ncnc32)c(C)c1 | 586 | -13.1% (inactive) | 45.2% (inactive) | 161% | -1.65 | 1.1 | -0.077 | 1.42% (inactive) | -0.408 (inactive) | -4.3e-05 (inactive) | 0.00603 (inactive) | inactive | 39% (inactive)
CCCN(CCC)c1nc2ccccc2nc1C(C#N)C(=O)OC(C)COC (stereo not given) | 586 | -26.5% (inactive) | 1.8% (inactive) | 174% | 0.238 | 0.588 | 0.413 | -12.6% (inactive) | -0.408 (inactive) | -7.9e-05 (inactive) | 0.00444 (inactive) | inactive | 26.1% (inactive)
CN(CCCCCNC(=O)/C=N/O)Cc1ccccc1 | 661 | -11.4% (inactive) | -47.5% (inactive) | 99.4% | -0.0258 | 0.279 | -0.452 | 5.35% (inactive) | -0.537 (inactive) | -6.5e-05 (inactive) | 0.00725 (inactive) | inactive | 27.9% (inactive)
Cc1ccc(-n2[nH]c(C)c(C=Nc3cc(C)ccn3)c2=O)cc1 | 512 | 3% (inactive) | 4.6% (inactive) | 87.7% | -0.346 | -0.03 | 0.605 | -13.3% (inactive) | -0.459 (inactive) | -3.6e-05 (inactive) | 0.0056 (inactive) | inactive | 51.3% (active)

From PubChem BioAssay
